Compounds with a hit are over-represented: about 2.2% of the library has one in this group of screens.
APJ antag – antagonists of human apelin receptor APJ, primary screen, CHO-K1 cells, beta-arrestin complementation, luminescence | 330,000 tested, 0.32% active | inhibition, % at 20 µM | P35414 | AID 2521, 2010;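 active = inhibition above about 40% at 20 µM, limit read from the data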;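 note: cells challenged with 10 nM apelin-13 agonist together with compound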
Target sequence (P35414 whole entry, looked up): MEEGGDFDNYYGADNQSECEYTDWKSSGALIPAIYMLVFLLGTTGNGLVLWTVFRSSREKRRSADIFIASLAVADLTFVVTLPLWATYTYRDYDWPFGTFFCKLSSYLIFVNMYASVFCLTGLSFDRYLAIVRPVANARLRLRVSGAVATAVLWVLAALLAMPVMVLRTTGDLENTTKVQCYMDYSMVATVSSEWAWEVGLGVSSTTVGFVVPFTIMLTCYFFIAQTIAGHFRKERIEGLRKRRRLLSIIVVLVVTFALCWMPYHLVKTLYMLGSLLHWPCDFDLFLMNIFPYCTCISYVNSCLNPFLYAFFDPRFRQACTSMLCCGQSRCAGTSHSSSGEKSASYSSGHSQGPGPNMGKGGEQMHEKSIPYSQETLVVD
EBI2 block – EBI2 receptor antagonists, beta-arrestin recruitment, primary screen, cell-based, luminescence, 7a,25-OHC stimulation, uHTS. 7a,25-OHC stimulated. inhibition, % at 5 µM. 360,000 tested, 0.81% active. AID 651636, 2012; in the data active = inhibition above about 38%;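 note: enzyme fragment complementation signal reports receptor beta-arrestin coupling in cells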
CCR6 antag – CCR6 receptor antagonists, primary screen, cell-based, CHO-K1, luminescence, beta-arrestin, uHTS | CHO-K1 CCR6 PathHunter beta-arrestin, CCL20-stimulated | inhibition, % at 20 µM | 340,000 tested, 0.49% active | AID 493098, 2011;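 active = compounds whose inhibition of the agonist-driven luminescence signal at 20 µM reaches about 50%, limit read from the data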;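 note: cells stimulated with CCL20 at 14 nM final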
APJ agonist – agonists of human apelin receptor APJ, primary screen, CHO-K1 cells, PathHunter beta-arrestin, luminescence. P35414. 0% DMSO wells, 100% apelin. activation, % at 20 µM. 330,000 tested, 0.11% active;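 active = activation more than six SD over the plate average, tested at 20 µM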
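Assay system – PathHunter CHO-K1 APJ (AGTRL-1) beta-arrestin reporter cells · Compound – one dose, 20 µM compound, 1% DMSO · Timing – compound 90 min 25 °C, reagent 1 h · Measured by – luminescence from split beta-galactosidase complementation, Galacton Star/Emerald II substrate · Measure – beta-arrestin recruitment to APJ as agonist activity, luminescent signal · Benchmarks – DMSO vs Apelin-13 10 nM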
HTR2A ag – mouse Htr2a agonists via beta-arrestin recruitment, primary screen, cell-based, luminescence; activation, % at 7.6 µM; AID 624169, 2012; 360,000 tested, 0.66% active; 5-hydroxytryptamine receptor 2A (Mus musculus), P35363; CHO-K1 mHTR2A beta-arrestin complementation; percent of 30 µM serotonin response;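 active = activation above a run cutoff, the mean activation of all tested compounds plus 3 SD, cut at about 14% in these data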
CXCR6 inh – CXCR6 receptor inhibitors, primary screen, cell-based, beta-arrestin, luminescence, CHO-K1 PathHunter, 1536-well; C-X-C chemokine receptor type 6 (Homo sapiens), O00574; inhibition, % at 20 µM; 360,000 tested, 0.36% active; AID 602244, 2012; in the data active = inhibition above about 34%, passing the limit was not always enough;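 note: antagonist mode with CXCL16 agonist at 10 nM final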
APJ antag confirm – APJ antagonists blocking beta-arrestin recruitment, confirmation, cell-based, luminescence, single concentration, uHTS hits. shares compounds with APJ antag. antagonist mode. inhibition, % at 20 µM. 950 tested, 66% active. AID 2766, 2010; in the data active = inhibition above about 50%
A number is an active result; - = inactive; . = no result shown.

SMILES | APJ antag | EBI2 block | CCR6 antag | APJ agonist | HTR2A ag | CXCR6 inh | APJ antag confirm
O=C(NNc1ccc(-c2csnn2)cc1)c1cc(Cl)cc(Cl)c1 | 54 | - | - | - | - | - | 65
CCOC(=O)[C@]12CCC=C1N(Cc1cccc3ccccc13)C(=O)[C@H](CC(=O)NCC1CCCCC1)C2 | . | - | . | . | - | - | .
Cc1nsc(Nc2ccc([N+](=O)[O-])cc2)c1C#N | 71 | - | 56 | - | - | 50 | 88
CCN(Cc1ccccc1)c1ccc(N=Nc2nn(C)c(C)c2[N+](=O)[O-])cc1 | 44.3 | - | 63.7 | - | - | 48.8 | 112.9
CN(C)c1ccc(/C=C/c2ccc3ccccc3[n+]2C)cc1 | 64 | - | 53 | - | - | 48 | 89
CC(=O)c1ccc(N=Nc2ccc(N)cc2)cc1 | 46.3 | - | - | - | - | - | -
COCCCNS(=O)(=O)c1ccc2[nH]c3c(c2c1)CCCCC3 | - | - | - | - | - | - | .
Cc1ccc(S(=O)(=O)N2CCOCC2)cc1NC(=O)COC(=O)c1ccc2c(c1)OCO2 | - | - | - | - | - | - | .
Cc1cc(C)c2c(CN3CCCCC3)cc(=O)oc2c1 | 43 | - | - | - | - | - | -
Cc1cc(C)c2sc(N(CCCN(C)C)C(=O)c3ccc(S(=O)(=O)N4CCCc5ccccc54)cc3)nc2c1 | 47 | - | - | - | - | - | 57
CCOC(=O)[C@]12CCCC=C1N(Cc1cccc3ccccc13)C(=O)[C@H](CC(=O)NCCCCc1ccccc1)C2 | . | - | . | . | - | - | .
COCCNC(=O)C1CCCN(C(=O)COc2ccc(C(C)(C)C)cc2)CC1 (centres undefined) | . | - | . | . | - | - | .
COC(=O)C1=CN(c2ccc(N3CCOCC3)cc2)C(N)=C(C#N)C1c1cccc(F)c1 (centres undefined) | . | - | . | . | - | . | .
Oc1c(C=Nc2cccc3cccnc23)sc2ccccc12 | 92.4 | . | . | - | . | . | 142.9
O=C(NC(=S)Nc1cccc(Cl)c1N1CCCCC1)c1ccc2c(c1)OCCO2 | 44 | - | - | - | - | - | -
Cc1ccc2oc(Nc3nc(-c4ccccc4)cc(=O)[nH]3)nc2c1 | 54.1 | . | 58.3 | - | . | . | 62.4
CC(C)CC1NC(=O)c2cc3ccccc3cc2-n2c1nc1ccc(F)cc1c2=O (centres undefined) | . | - | . | . | - | - | .
Oc1[nH]c2c(Cl)cc(Cl)cc2c1N=NC(=S)NCC1CCCO1 (centres undefined) | 40.2 | - | 58.0 | - | - | - | 64.5
CCCn1cnc2c(sc3nc4c(cc32)CSC(C)(C)C4)c1=O | - | - | - | - | - | - | .
COc1ccc(-n2c(C)ccc2-c2ccccc2)cn1 | 79.4 | - | - | - | - | - | -
CSc1cccc(NC(=O)CCCOc2cc(=O)n(C)c3ccccc23)c1 | . | - | . | . | - | - | .
O=C1OC(c2ccc(F)cc2)=C/C1=C\c1ccc(O)cc1 | 43 | - | 52 | - | - | - | 74
CCn1cc(S(=O)(=O)Nc2cccnc2)cn1 | 44.5 | - | - | - | - | - | -
O=C1/C(=C\c2cccc(O)c2O)SC(=S)N1Cc1ccccc1 | 41.8 | - | - | - | - | - | 67.9
NS(=O)(=O)c1ccc(N=Nc2c[nH]c(=O)c(O)c2)cc1 | 53 | - | 71 | - | - | 44 | 90
SMILES | APJ antag | EBI2 block | CCR6 antag | APJ agonist | HTR2A ag | CXCR6 inh | APJ antag confirm
O=C1S/C(=C/c2ccc(N3CCOCC3)o2)C(=O)N1Cc1ccc(F)cc1 | - | - | - | - | - | - | .
CC(NC(=O)c1ccc2ccccc2n1)c1ccc(Br)cc1 (centres undefined) | - | - | - | - | - | - | .
CCN1/C(=C/C=C/c2sc3ccccc3[n+]2CC)Sc2ccccc21 | 49 | - | - | - | - | - | 121
COC(=O)[C@@]12C[C@@H](CC(=O)NCCC(C)C)C(=O)N(Cc3cccc4ccccc34)C1=CCC(C)(C)C2 | . | - | . | . | - | . | .
CC(C)NC(=O)C1(C)Cc2c(-c3ccc(N(C)C)cc3)ccnc2O1 (centres undefined) | . | - | . | . | - | - | .
CCc1ccc(NC(=O)C2CCN(S(=O)(=O)c3ccc4c(c3)N(C(C)=O)CCO4)CC2)cc1 | - | - | - | - | - | - | .
CCCc1nc2ccc(Br)cn2c1Cc1cccc(Cl)c1 | . | - | . | . | - | - | .
Cc1[nH]n(-c2ccccc2)c(=O)c1C(C[N+](=O)[O-])c1ccc(F)cc1 (centres undefined) | 45 | - | - | - | - | - | -
COc1ccc(C(C(=O)Nc2ccc(F)cc2)N2CCN(C(=O)c3ccco3)CC2)cc1 (centres undefined) | . | - | . | . | - | . | .
O=C(CNc1ccc(Br)cc1)c1ccc(Br)s1 | 65.8 | - | 66.3 | - | - | 41.4 | 107.7
CSc1ncccc1C(=O)OCC(=O)c1ccc(S(=O)(=O)N2CCCCC2)cc1 | 46 | - | - | - | - | - | -
Cc1ccc(C)c(S(=O)(=O)Nc2ccc(O)c(C(=O)O)c2)c1 | 48 | - | - | - | - | - | -
Cn1c(NC(=S)Nc2ccccc2)nc2ccccc21 | 40.7 | - | - | - | - | - | -
COc1ccc(NC(=O)CSc2nc3c(c(=O)n2C)SCC3)cc1OC | - | - | - | - | - | - | .
CC(C)CNc1ncnc2c1ncn2[C@H]1CN(Cc2ccc(-c3ccccc3)cc2)C[C@@H](CO)O1 | . | - | . | . | - | - | .
Cc1ccc(C)c(S(=O)(=O)/N=C2\C=C(NS(=O)(=O)c3ccccc3)C(=O)c3ccccc32)c1 | - | - | - | - | - | - | .
Cc1ccc(S(=O)(=O)N2C[C@H]3C(=O)C[C@@H](c4ccccc4)N(S(=O)(=O)c4ccccc4[N+](=O)[O-])[C@H]3C[C@H]2c2ccccc2)cc1 | . | - | . | . | - | - | .
COc1ccc(OC)c(CN2C(=O)CSCC2(C)C(=O)Nc2c(C)cccc2C)c1 (centres undefined) | . | - | . | . | - | . | .
O=C1/C(=C\c2ccc(O)c(O)c2)SC(=S)N1Cc1ccccc1 | 56.3 | - | 71.0 | - | - | 51.8 | 99.5
CCOC(=O)C(=O)N(C)c1c(CC)nc2c(OCc3ccc(OC)cc3)cccn12 | . | - | . | . | - | - | .
CC1CN(C)C(C)c2c1oc1ccc(N)cc21 (centres undefined) | - | - | - | - | - | - | .
COc1cc(/C=C(\C#N)C(=O)c2ccc(O)c(O)c2)cc(I)c1O | 42 | - | 57 | - | - | - | 60
